MIN6 prolif: MIN6 beta-cell proliferation induction; MIN6 cells proliferation, ATPlite luminescence, 48 h; cells starved in 0.2% serum; 100% = growth in 10% serum; proliferation, % at 10 µM; 330,000 compounds, 0.29% hits; AID 2380;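 active = compounds whose signal lies at least 3.5 SD above the mean of all wells on their plate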
hiPSC survival: increases survival of single human iPS cells. survival enhancement, % at 20 µM. AID 602274. 360,000 compounds, 0.044% hits. hiPSC single-cell survival, ATPlite luminescence; 100% = ROCK inhibitor wells, 0% = DMSO; in the data active = survival enhancement above about 18%;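 also: cells exposed to compounds for 16 hours before the ATP read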
PPC-1+TRAIL kill: compounds killing PPC-1 cancer cells with TRAIL present (potentiator screen, no TRAIL-free arm) | PPC-1 cells + TRAIL, ATPLite viability luminescence | cell killing (% activity), % at 4 µM or 5 µM | 220,000 compounds, 0.41% hits | AID 1443;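 active = cell killing above 50% in the first pass at 4 µM, then a duplicate retest at 5 µM averaging 50% or more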
FLuc act counter: firefly luciferase counter-screen for stimulation assays | ATPlite luciferase biochemical, luminescence, 10 min; 0 = ATP-free wells, 1 = DMSO control | P08659 | activation factor at 10 µM | 200,000 tested, under 10 active | AID 1027;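 active = luciferase activation factor, scaled between plate controls, of at least 2 with compound at 10 µM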
Target sequence (P08659 whole entry, looked up): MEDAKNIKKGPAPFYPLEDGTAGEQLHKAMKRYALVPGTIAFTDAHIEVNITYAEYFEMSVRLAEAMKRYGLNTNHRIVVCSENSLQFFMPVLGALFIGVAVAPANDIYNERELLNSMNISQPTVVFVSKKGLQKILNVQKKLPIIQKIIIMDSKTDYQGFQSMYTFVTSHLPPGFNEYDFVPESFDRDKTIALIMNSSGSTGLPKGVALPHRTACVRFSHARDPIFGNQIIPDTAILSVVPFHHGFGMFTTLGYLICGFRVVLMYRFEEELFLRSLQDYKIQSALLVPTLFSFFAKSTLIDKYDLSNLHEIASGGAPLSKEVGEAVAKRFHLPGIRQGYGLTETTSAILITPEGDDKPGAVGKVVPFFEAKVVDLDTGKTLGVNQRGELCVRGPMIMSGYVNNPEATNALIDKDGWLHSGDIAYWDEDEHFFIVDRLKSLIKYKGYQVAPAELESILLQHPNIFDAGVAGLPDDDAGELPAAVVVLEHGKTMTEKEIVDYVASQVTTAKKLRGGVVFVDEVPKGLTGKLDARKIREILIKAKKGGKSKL
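Material: Luciferase/luciferin reagent mix | Doses: Test compounds dosed from 2 mM stocks in 100% DMSO | Timing: 10 min incubation after luciferase reagent addition, room temperature | Measured by: Luminescence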
FLuc inh counter: Photinus pyralis luciferase inhibition counter-screen | 200,000 compounds, 1.5% hits | AID 1006 | inhibition, % at 10 µM | ATPLite firefly luciferase biochemical luminescence, 10 min;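 active = inhibition above about 50% when tested at 10 µM, limit read from the data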
TRAIL sens C8: sensitizes caspase-8 expressing cells to TRAIL; AID 624354; 360,000 compounds, 1% hits; NB7+C8 cells + TRAIL, ATPlite viability luminescence; inhibition (viability loss, TRAIL sensitization), % at 10 µM;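 active = compounds causing at least 50% loss of cell viability in the single-dose screen, relative to plate controls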
PPC1 cytotox: kills PPC-1 cells; 1,200 compounds, 50% hits; shares compounds with PPC-1+TRAIL kill; PPC-1 viability, ATPlite luminescence, overnight; cytotoxicity, % at 5 µM;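 active = reconfirmed compounds whose average cytotoxicity reaches 50% or more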
Hits are given with their value; 0 = inactive; - = no result given. Rows were chosen to be rich in hits. Some 1.8% of all compounds tested hit in one or more screens of this group.

SMILES | MIN6 prolif | hiPSC survival | PPC-1+TRAIL kill | FLuc act counter | FLuc inh counter | TRAIL sens C8 | PPC1 cytotox
S=C(Nc1ccc2c(c1)OCO2)N1CCN(Cc2ccco2)CC1 | 0 | 0 | 53 | 0 | 92 | 60 | 56
NC(=O)c1cc(S(=O)(=O)NCCc2ccccc2)cs1 | 0 | 0 | - | - | - | 0 | -
CN(Cc1cccc(Cl)c1Cl)C(=O)c1ccccc1SCC(=O)N1CCCC1 | - | 0 | - | - | - | 0 | -
COc1ccc(CN2C(=O)COc3ccccc3C2c2nc3ccccc3[nH]2)cc1 (centres undefined) | - | 0 | - | - | - | 0 | -
COc1ccc(-n2c(C)cc(SC)c(C(C)=O)c2=S)cc1 | 0 | 0 | 0 | 0 | 0 | 0 | 0
CCC(C)(C)c1ccc(OCCCC[n+]2cccc(C)c2)c(C(C)(C)CC)c1 | - | 0 | 0 | 0 | 0 | 0 | 0
COc1cccc(NC(=O)Nc2ccc(CC(=O)O)cc2)c1 | 0 | 0 | 0 | 0 | 0 | 0 | -
COc1ccccc1N(CC(=O)NC1CCCCC1)S(=O)(=O)c1cccs1 | 0 | 0 | 0 | - | - | 0 | -
Cc1cc(C(=O)Nc2ccc3c(c2)OCCO3)co1 | 0 | 0 | 0 | 0 | 75 | 0 | 0
COc1ccccc1NC(=O)Nc1nc(C(N)Cc2ccc(C(F)(F)F)cc2)cs1 (centres undefined) | - | 0 | - | - | - | 0 | -
O=C(NCCc1ccccc1)/C(=C\c1ccccc1)NC(=O)c1ccco1 | 0 | 0 | - | - | - | 0 | -
O=S1(=O)N=C(Nc2nc3c(s2)CCCC3)c2ccccc21 | 0 | 0 | 60.4 | 0 | 86.8 | 75.2 | 59.5
O=C(Nc1ccccc1C(=O)N1CCCC1)c1cccc(S(=O)(=O)N2CCCCC2)c1 | 0 | 0 | 0 | 0 | 0 | 0 | 0
N#Cc1ccccc1NC(=O)CNc1ccccc1N1CCCCC1 | 0 | 0 | 0 | 0 | 0 | 0 | 0
Cc1cccc(C)c1OCC(=O)NNC(=S)NC(=O)C1CC1 | 0 | 0 | - | - | - | 0 | -
O=C(Nc1nc(-c2ccccn2)cs1)C12CC3CC(CC(O)(C3)C1)C2 | 0 | 0 | 0 | 0 | 82.6 | 59.6 | 0
CCOc1ccc(S(=O)(=O)N2CCCCC2)cc1NC(=O)Cc1cccc(C(F)(F)F)c1 | 0 | 0 | - | - | - | 0 | -
CCOc1ccc(S(=O)(=O)N2CCC(C(=O)OC(C)C(=O)N3CCOCC3)CC2)cc1 (centres undefined) | 0 | 0 | - | - | - | 0 | -
Cc1ccc(C)c(OCc2nc(-c3cccnc3)no2)c1 | 0 | 0 | 0 | 0 | 0 | 0 | -
COc1cc(OC)cc(C(=O)NNC(=O)CCC2CCCC2)c1 | 0 | 0 | - | - | - | 0 | -
Cc1[nH]c2ccccc2c1/C=C/c1nc2ccccc2c(=O)[nH]1 | 0 | 0 | 0 | - | - | 0 | -
O=C(CSc1nnc(NC(=O)c2ccc3c(c2)OCO3)s1)NCc1ccco1 | 0 | 0 | 80.2 | 0 | 91.0 | 81.7 | 79.5
Cc1csc(NC(=O)c2cccc(Cn3nc(C)c(Br)c3C)c2)n1 | 0 | 0 | 0 | 0 | 0 | 0 | 0
CCOC(=O)CNC(=O)CSc1nnc(NC(=O)c2ccc(C)cc2)s1 | 0 | 0 | 92 | 0 | 94 | 88 | 92
CCCCN(C(=O)CSc1nnnn1C)C1CCS(=O)(=O)C1 (centres undefined) | 0 | 0 | - | - | - | 0 | -
SMILES | MIN6 prolif | hiPSC survival | PPC-1+TRAIL kill | FLuc act counter | FLuc inh counter | TRAIL sens C8 | PPC1 cytotox
O=C1CC(C(=O)Nc2cc(Cl)ccc2Cl)n2ncnc2N1 (centres undefined) | 0 | 0 | 0 | 0 | 0 | 0 | -
O=S1(=O)CC(N2CCCCC2)CN1Cc1cn(Cc2ccc(Cl)cc2)nn1 (centres undefined) | - | 0 | - | - | - | 0 | -
COc1ccc(C(=O)CSc2ccc(-c3ccccc3)nn2)cc1 | 0 | 0 | 0 | 0 | 0 | 0 | -
CCc1nc(N)c(C#N)c(-c2cccnc2)c1C | 0 | 0 | 0 | 0 | 0 | 0 | -
COC(=O)Cc1ccc(NC(=S)N2CCCC(C)C2)cc1 (centres undefined) | 0 | 0 | 68 | 0 | 89 | 0 | 70
CC(C)CCN(C(=O)Nc1ccc(Cl)cc1)C1CCN(C(C)C)CC1 | 0 | 0 | 0 | 0 | 0 | 0 | -
CCCCOc1ccc(-c2cc(C(=O)NNC(=S)NCC)c3ccccc3n2)cc1 | 0 | 0 | 89.5 | 0 | 94.2 | 87.3 | 90.4
O=C(Nc1nc2c(s1)CCCC2)c1cccnc1 | 0 | 0 | 0 | 0 | 0 | 0 | -

Screening data as filed in PubChem BioAssay.
